The text below walks through data of ChEMBL document CHEMBL2163225, “Fluorescent Human EP3 Receptor Antagonists” (ACS Med Chem Lett, 2012).

Molecules are shown by their SMILES. Activity calls are given as the source filed them. No cut-off for these calls is given here.

The target in series [1] is T1, Prostaglandin E2 receptor EP3 subtype (Homo sapiens, UniProt P43115).
T1 sequence (P43115 whole entry): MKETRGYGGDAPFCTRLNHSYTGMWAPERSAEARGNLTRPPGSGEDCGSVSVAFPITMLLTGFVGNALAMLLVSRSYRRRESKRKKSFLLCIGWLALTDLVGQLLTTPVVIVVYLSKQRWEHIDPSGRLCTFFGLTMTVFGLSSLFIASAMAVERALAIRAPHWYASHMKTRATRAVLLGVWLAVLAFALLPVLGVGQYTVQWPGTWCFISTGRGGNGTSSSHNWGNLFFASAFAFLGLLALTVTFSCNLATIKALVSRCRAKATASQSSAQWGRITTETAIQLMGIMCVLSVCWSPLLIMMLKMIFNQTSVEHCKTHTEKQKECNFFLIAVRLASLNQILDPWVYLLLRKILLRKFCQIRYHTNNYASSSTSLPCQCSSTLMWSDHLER
Put plainly: Displacement of [3H]PGE2 from human EP3R expressed in chem1 cells after 2hrs by beta counting. It counts as cell-based. A digest of the protocol: (§1)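 Radioligand competition binding with [3H]PGE2 on recombinant human EP1, EP2, EP3 or EP4 receptor membrane preparations (ChemiSCREEN). Ki reported ± SEM.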

Series [2] is described as follows: Antiplatelet activity in human platelet rich plasma assessed as inhibition of PGE2/collagen-induced aggregation preincubated at 100 nM after 10 mins by light transmission aggregometry. Format: functional. A digest of the protocol:
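Human platelet-rich plasma preincubated 10 min with ligand at 100 nM. Aggregation then triggered by collagen 0.25 μg/mL plus PGE2 1 μM. Read by light transmission aggregometry against unspiked PRP.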

The target of series [3] is T2, Prostaglandin E2 receptor EP3 subtype (Homo sapiens) (UniProt P43115).
T2 sequence (whole entry): T1 sequence (P43115 whole entry)
Put plainly: Binding affinity to EP3R in human HT-29 cytoplasm at 3 uM measured 72 hrs post FBS withdrawal by fluorescence microscopy. A digest of the protocol: (§2)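 HT-29 colon adenocarcinoma cells. EP3R expression induced by 72 h FBS withdrawal; FBS-cultured cells served as control. Ligand incubated 1 h, or 24 h for the longer time point. Blue-emitting ligands used at 3 μM with propidium iodide counterstain. Red ligand used at 300 nM with DAPI nuclear stain. For displacement, ligand was followed by 3-fold excess competitor (9 μM or 900 nM) for 1 h. Read by confocal microscopy.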

The target of series [4] is T3, Prostaglandin E2 receptor EP1 subtype (Homo sapiens, UniProt P34995).
T3 sequence (P34995 whole entry): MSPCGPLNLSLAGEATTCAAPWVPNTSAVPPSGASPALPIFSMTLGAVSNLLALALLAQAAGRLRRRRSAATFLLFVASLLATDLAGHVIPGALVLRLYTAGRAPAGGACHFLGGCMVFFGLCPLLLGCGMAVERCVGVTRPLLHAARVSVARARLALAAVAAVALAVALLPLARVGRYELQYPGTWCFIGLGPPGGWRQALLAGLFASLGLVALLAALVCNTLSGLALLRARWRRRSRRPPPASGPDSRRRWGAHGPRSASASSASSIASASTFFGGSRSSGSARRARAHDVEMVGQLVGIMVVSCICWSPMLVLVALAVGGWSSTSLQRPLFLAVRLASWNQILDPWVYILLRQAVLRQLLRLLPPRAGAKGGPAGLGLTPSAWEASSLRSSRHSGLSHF
Put plainly: Displacement of [3H]PGE2 from human EP1R expressed in chem1 cells after 2hrs by beta counting. Format: cell-based. Put shortly:
as §1

Series [5] addresses Prostaglandin E2 receptor EP2 subtype (Homo sapiens, UniProt P43116). Put plainly: Displacement of [3H]PGE2 from human EP2R expressed in chem1 cells after 2hrs by beta counting. Format: cell-based. Put shortly:
as §1

Series [6] addresses Prostaglandin E2 receptor EP4 subtype (Homo sapiens, UniProt P35408). Put plainly: Displacement of [3H]PGE2 from human EP4R expressed in chem1 cells after 2hrs by beta counting. It counts as cell-based. Put shortly:
as §1

Series [7] concerns the target T2, Prostaglandin E2 receptor EP3 subtype (Homo sapiens). Put plainly: Binding affinity to EP3R in human brain globus pallidus at 1 uM after 1 hr by fluorescence imaging. Format: tissue-based. Put shortly:
(§3)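 Human cerebral cortex and globus pallidus sections incubated 1 h with 1 μM red pyryllium ligand. For displacement, 100 μM competitor was added. Imaged by confocal fluorescence microscopy.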

Series [8] has the same target. Put plainly: Binding affinity to EP3R in human brain globus pallidus at 1 uM after 1 hr by fluorescence imaging in presence of 100-fold excess of (E)-3-(2-((E)-3-(4-(Benzyloxy)-3- methoxyphenyl)prop-1-enyl)phenyl)acrylic acid. Format: tissue-based. Put shortly:
as §3

The target is the same in series [9]. Put plainly: Binding affinity to EP3R in human HT-29 cells cultured in absence of FBS at 300 nM after 1 hr by fluorescence microscopy. Format: cell-based. A digest of the protocol:
as §2

Series [10] shares this target. Put plainly: Binding affinity to EP3R in human HT-29 cells cultured in absence of FBS at 300 nM after 1 hr by fluorescence microscopy in presence of 3-fold excess of (E)-3-(2-((E)-3-(4-(Benzyloxy)-3- methoxyphenyl)prop-1-enyl)phenyl)acrylic acid. It counts as cell-based. Put shortly:
as §2

The target is the same in series [11]. Put plainly: Binding affinity to EP3R in human HT-29 cells cultured in absence of FBS at 300 nM after 24 hrs by fluorescence microscopy. Format: cell-based. Put shortly:
as §2

The target is the same in series [12]. Put plainly: Induction of EP3R internalization in human HT-29 cells cultured in absence of FBS at 300 nM after 24 hrs by fluorescence microscopy. It counts as cell-based. Put shortly: as §2
Series [13] has as its target T4, Prostaglandin E2 receptor EP3 subtype (Mus musculus) (UniProt P30557).
T4 sequence (whole entry): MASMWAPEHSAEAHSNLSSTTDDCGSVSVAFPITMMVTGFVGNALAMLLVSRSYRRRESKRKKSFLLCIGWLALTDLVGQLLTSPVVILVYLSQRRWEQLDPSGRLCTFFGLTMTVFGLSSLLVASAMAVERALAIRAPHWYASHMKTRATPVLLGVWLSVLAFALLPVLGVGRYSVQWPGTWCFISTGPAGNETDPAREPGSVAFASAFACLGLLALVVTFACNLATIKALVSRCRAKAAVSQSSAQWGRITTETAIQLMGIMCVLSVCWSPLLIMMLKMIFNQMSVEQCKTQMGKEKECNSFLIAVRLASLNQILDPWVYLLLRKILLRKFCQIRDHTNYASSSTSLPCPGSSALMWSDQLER
Put plainly: Binding affinity to EP3R in C57bl6 mouse kidney arterial smooth muscle cells at 1 uM after 1 hr by fluorescence imaging. Put shortly:
(§4)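 Kidney tissue from C57Bl6 wild-type and EP3−/− mice incubated 1 h with 1 μM red pyryllium-labelled ligand. Imaged by confocal laser scanning fluorescence microscopy. Renal artery autofluorescence recorded separately.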

For series [14], the target named is T4, Prostaglandin E2 receptor EP3 subtype (Mus musculus). Put plainly: Binding affinity to EP3R in C57bl6 mouse cortical collecting tubuli epithelial cells at 1 uM after 1 hr by fluorescence imaging. Format: cell-based. The following applies: Epithelial cell. A digest of the protocol:
as §4

For another series, the system named is Kidney. Put plainly: Drug uptake in EP3R-/- mouse kidney at 1 uM after 1 hr by fluorescence imaging. Format: ADME, tissue-based. A digest of the protocol: as §4
Series [15] concerns the target T2, Prostaglandin E2 receptor EP3 subtype (Homo sapiens). Put plainly: Binding affinity to EP3R in human brain cerebral cortex at 1 uM after 1 hr by fluorescence imaging. It counts as tissue-based. Put shortly:
as §3

Series [16] shares this target. Put plainly: Binding affinity to EP3R in human brain cerebral cortex at 1 uM after 1 hr by fluorescence imaging in presence of 100-fold excess of (E)-3-(2-((E)-3-(4-(Benzyloxy)-3- methoxyphenyl)prop-1-enyl)phenyl)acrylic acid. It counts as tissue-based. Put shortly: as §3
Series [17] has the same target. Put plainly: Binding affinity to EP3R in human platelet at 1 uM after 1 hr by fluorescence imaging. A digest of the protocol: (§5)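 Fixed human platelets on flow-chamber slides incubated 1 h with 1 μM red fluorescent ligand. For displacement, 1 mM competitor was added. Read by fluorescence imaging.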
The target is the same in series [18]. Put plainly: Binding affinity to EP3R in human platelet at 1 uM after 1 hr by fluorescence imaging in presence of 1 mM (E)-3-(2-((E)-3-(4-(Benzyloxy)-3- methoxyphenyl)prop-1-enyl)phenyl)acrylic acid. A digest of the protocol:
as §5

The target is the same in series [19]. Put plainly: Binding affinity to EP3R in human platelet rich plasma preincubated at 5 uM for 10 mins by FACS analysis. Put shortly:
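Human platelet-rich plasma preincubated 10 min with 5 μM red fluorescent ligand. Analysed by flow cytometry (FACS) in the red channel against untreated PRP. Scatter cloud inspected as a check on platelet activation.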

The target is the same in series [20]. Put plainly: Induction of EP3R-mediated platelet activation in human platelet rich plasma at 5 uM after 10 mins by FACS analysis.
Series [21] shares this target. Put plainly: Binding affinity to EP3R in human HT-29 cells cultured in absence of FBS at 3 uM after 1 hr by fluorescence microscopy in presence of 3-fold excess of (E)-3-(2-((E)-3-(4-(Benzyloxy)-3- methoxyphenyl)prop-1-enyl)phenyl)acrylic acid. Format: cell-based. Put shortly:
as §2

Sequence of Prostaglandin E2 receptor EP2 subtype (P43116 whole entry): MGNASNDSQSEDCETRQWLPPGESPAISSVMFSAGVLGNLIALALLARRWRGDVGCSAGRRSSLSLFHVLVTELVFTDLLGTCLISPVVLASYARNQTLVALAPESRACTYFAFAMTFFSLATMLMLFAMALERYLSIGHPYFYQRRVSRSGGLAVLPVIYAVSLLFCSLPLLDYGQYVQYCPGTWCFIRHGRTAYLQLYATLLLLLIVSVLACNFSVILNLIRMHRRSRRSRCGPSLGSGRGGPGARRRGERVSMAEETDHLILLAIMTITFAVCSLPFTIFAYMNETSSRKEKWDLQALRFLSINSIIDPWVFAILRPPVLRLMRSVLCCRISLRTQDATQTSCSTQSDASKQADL
Sequence of Prostaglandin E2 receptor EP4 subtype (P35408 whole entry): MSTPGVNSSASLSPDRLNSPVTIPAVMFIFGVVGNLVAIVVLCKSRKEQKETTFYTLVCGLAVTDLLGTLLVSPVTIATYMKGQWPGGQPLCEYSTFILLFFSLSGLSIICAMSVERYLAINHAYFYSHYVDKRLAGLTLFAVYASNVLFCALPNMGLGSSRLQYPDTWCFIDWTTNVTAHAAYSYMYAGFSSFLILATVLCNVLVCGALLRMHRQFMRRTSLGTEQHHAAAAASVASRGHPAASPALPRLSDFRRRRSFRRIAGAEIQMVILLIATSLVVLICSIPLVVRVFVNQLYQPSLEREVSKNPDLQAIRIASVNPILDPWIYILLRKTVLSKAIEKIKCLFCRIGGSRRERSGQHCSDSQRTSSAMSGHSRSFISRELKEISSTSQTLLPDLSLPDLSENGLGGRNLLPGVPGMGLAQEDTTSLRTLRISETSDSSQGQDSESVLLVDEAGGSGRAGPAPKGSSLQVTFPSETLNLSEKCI

In turn, `COc1cc(C/C=C/c2ccccc2/C=C/C(=O)O)ccc1OCCNC(=S)Nc1ccc(C(=O)O)c(-c2c3ccc(=O)cc-3oc3cc(O)ccc23)c1` had a Ki in series [1] of 1260 nM. The inhibition at 0.1 µM in series [2] was 40%.

For `COc1cc(C/C=C/c2ccccc2/C=C/C(=O)O)ccc1OCCNc1ccc([N+](=O)[O-])cc1[N+](=O)[O-]`, the Ki in [1] stood at 23.4 nM. Further, the Activity in [3] stood at 60%. Moreover, the inhibition at 0.1 µM in [2] was 40%.

Consider `COc1cc(C/C=C/c2ccccc2/C=C/C(=O)NS(=O)(=O)c2cccs2)ccc1OCc1ccccc1`, for which the Ki in [4] was 2440 nM; in series [5], 2410 nM; in series [6] it was 4300 nM. For the same compound, in series [2], the inhibition at 0.1 µM is 40%.

In the case of `COc1cc(C/C=C/c2ccccc2/C=C/C(=O)O)ccc1OCC[n+]1c(C)cc(/C=C/C=C/c2ccc(N(C)C)cc2)cc1C.F[B-](F)(F)F`, the result in series [7], in series [9], in series [11], in [13], in series [14] and in series [15] was Active. In addition, the result in series [17] was Active. In addition, the result in series [8], in [10], in [12], in series [16], in series [18] and in [20] was inactive. Moreover, the Ki in series [1] came out at 135 nM; in series [4], 68600 nM; in series [5] it was 2940 nM; in series [6], 902 nM. Moreover, the Drug uptake entry with Kidney is “Not Active”. In [19], this compound gave an Activity of 50%. Further, the inhibition at 0.1 µM in series [2] is 40%.

Regarding `COc1cc(C/C=C/c2ccccc2/C=C/C(=O)O)ccc1OCc1ccccc1`, the figures for the Ki in series [4], in series [5] and in series [6] were 151000 nM, 1730 nM and 6310 nM, respectively. For the same compound, the inhibition at 0.1 µM in series [2] turned out to be 40%.

`COc1cc(C/C=C/c2ccccc2/C=C/C(=O)O)ccc1OCC[n+]1c(C)cc(/C=C/c2ccc(N(C)C)cc2)cc1C`: in series [1], the affinity corresponds to a Ki of 218 nM. Also, the inhibition at 0.1 µM in series [2] came out at 40%.

In the case of `COc1cc(C/C=C/c2ccccc2/C=C/C(=O)O)ccc1OCCn1cc2ccccc2c1C#N`, the Ki stood at 18 nM in series [1], 16000 nM in series [4], 4260 nM in series [5] and 3180 nM in series [6]. In series [3], this compound showed an Activity of 58%. The result in series [21] was inactive. Besides, the inhibition at 0.1 µM in series [2] was 40%.

As to `COc1cc(C/C=C/c2ccccc2/C=C/C(=O)O)ccc1OCCN`, the Ki in [1] turned out to be 1500 nM. Besides, in series [2], the inhibition at 0.1 µM is 40%.

Compound `COc1cc(C/C=C/c2ccccc2/C=C/C(=O)O)ccc1OCCNC(=S)Nc1ccc(-c2c3ccc(=O)cc-3oc3cc(O)ccc23)c(C(=O)O)c1` gave a Ki in series [1] of 678 nM. In addition, in [2], the inhibition at 0.1 µM turned out to be 40%.

As for `COc1cc(C/C=C/c2ccccc2/C=C/C(=O)NS(=O)(=O)c2cccs2)ccc1OCCn1cc2ccccc2c1C#N`, the Ki came out at 26 nM in series [1], 20300 nM in series [4], 10800 nM in series [5] and 9450 nM in series [6]. The compound further had an Activity in [3] of 55%. The inhibition at 0.1 µM in series [2] is 40%.
